Data set [1] can be described thus: Cytotoxicity against human HepG2 cells after 24 hrs by resazurin assay. The class given is cell-based. In general terms: The colour change of resazurin is a common sign of viable cells or microbes.
Data set [2] is described as follows: Cytotoxicity against HEK293 cells after 24 hrs by resazurin assay. The class given is cell-based. The settings on record: human.
Data set [3] deals with Staphylococcus aureus. As to the kind of experiment: Antibacterial activity against glycopeptide-intermediate Staphylococcus aureus NRS 19 assessed as growth inhibition after 24 hrs by CLSI twofold serial broth microdilution method. The class given is functional. The settings on record: NRS 19, 24 h. In a few lines:
(§1)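 CLSI-standard twofold serial broth microdilution; MIC read-out in μg/mL, with vancomycin tested alongside as reference antibiotic.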
In general terms: Dilution methods test growth across graded concentrations, often in twofold steps.

In data set [4] the test system is Staphylococcus aureus. In words: Antibacterial activity against methicillin-resistant Staphylococcus aureus ATCC 43300 assessed as growth inhibition after 24 hrs by CLSI twofold serial broth microdilution method. The class given is functional. The following applies: ATCC 43300, 24 h. In a few lines:
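Read-out was the MIC in μg/mL, determined by twofold serial broth microdilution to CLSI standards.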

Data set [5] relates to Staphylococcus aureus. As to the kind of experiment: Antibacterial activity against Staphylococcus aureus ATCC 25923 assessed as growth inhibition after 24 hrs by CLSI twofold serial broth microdilution method. The class given is functional. The settings on record: ATCC 25923, 24 h. In a few lines:
as §1

Values after ≈ are worked out from the molar mass of the structure shown. Some results are limits rather than exact numbers.

Usually CC50 stands for the concentration at which the toxic effect on the cells reaches its halfway point. A low value points to harm at low concentration. Regarding `COc1cc(/C=C\c2ccc3ccccc3c2)cc(OC)c1OC` [NAPHTHYLCOMBRETASTATIN], the cytotoxic concentration (CC50) at 24 h in data set [1] and in data set [2] was greater than 100 µM each time.

Usually MIC stands for the lowest concentration that inhibits growth of the organism. Turning to `O=C(O)c1c(O)cccc1CCc1ccc2ccccc2c1`, the 50% cytotoxic concentration (CC50) at 24 h in data set [1] and in data set [2] was greater than 100 µM in each case. Also, the minimal inhibitory concentration (MIC) with Staphylococcus aureus [3], in the data set with Staphylococcus aureus [4] and with Staphylococcus aureus [5] was greater than 128 µg/mL each time.

`COc1cc(CCc2ccc3ccccc3c2)cc(OC)c1OC`: the CC50 at 24 h in data set [1] and in data set [2] was greater than 100 µM in each case.

As for `COc1cc(Cl)cc(C=Cc2ccc3ccccc3c2)c1C(=O)O`, the 50% cytotoxic concentration (CC50) at 24 h in data set [1] amounted to 104 µM; in data set [2], 93 µM. The MIC in the data set with Staphylococcus aureus [3] is 128 µg/mL (≈ 378 µM); with Staphylococcus aureus [4], 64 µg/mL (≈ 189 µM); in the data set with Staphylococcus aureus [5], greater than 128 µg/mL.

`CCN(CC)C(=O)c1c(/C=C\c2ccc3ccccc3c2)cc(OC)cc1OC`: the CC50 at 24 h in data set [1] and in data set [2] was greater than 100 µM throughout.

As for `COc1cc(CCc2ccccc2)cc(OC)c1OC`, the cytotoxic concentration (CC50) at 24 h in data set [1] and in data set [2] was greater than 100 µM in each case.

Take `O=C(O)c1c(O)cccc1CCc1ccccc1`: the cytotoxic concentration (CC50) at 24 h in data set [1] and in data set [2] was greater than 100 µM throughout.

In the case of `CCN(CC)C(=O)c1c(O)cccc1CCc1ccc2ccccc2c1`, the CC50 at 24 h in data set [1] and in data set [2] was greater than 100 µM in each case.

For the molecule `COc1cccc(C=Cc2ccc3ccccc3c2)c1C(=O)O` (mixture of isomers), the 50% cytotoxic concentration (CC50) at 24 h in data set [1] and in data set [2] was greater than 100 µM each time. The minimal inhibitory concentration (MIC) in the data set with Staphylococcus aureus [3], with Staphylococcus aureus [4] and in the data set with Staphylococcus aureus [5] was greater than 128 µg/mL each time.

Turning to `O=C(O)c1c(O)cccc1C=Cc1ccc2ccccc2c1` (mixture of isomers), the 50% cytotoxic concentration (CC50) at 24 h in data set [1] stood at 71 µM; in data set [2], 97 µM. Besides, the minimal inhibitory concentration (MIC) in the data set with Staphylococcus aureus [3], in the data set with Staphylococcus aureus [4] and with Staphylococcus aureus [5] was 64 µg/mL throughout.

Turning to `CCN(CC)C(=O)c1c(CCc2ccc3ccccc3c2)cccc1OC`, the values for the CC50 at 24 h in data set [1] and in data set [2] were 35.8 µM and 85.7 µM, respectively.

Consider `CCN(CC)C(=O)c1c(O)cc(O)cc1CCc1ccc2ccccc2c1`, for which the CC50 at 24 h in data set [1] was 36.4 µM; in data set [2], 30.6 µM.

As for `COc1cc(C)cc(C=Cc2ccc3ccccc3c2)c1C(=O)O` (mixture of isomers), the CC50 at 24 h in data set [1] is 117 µM; in data set [2], 119 µM. In addition, the MIC with Staphylococcus aureus [3], in the data set on Staphylococcus aureus [4] and with Staphylococcus aureus [5] was greater than 128 µg/mL in each case.

On to `CCN(CC)C(=O)c1c(/C=C/c2ccc3ccccc3c2)cc(OC)cc1OC`, for which the CC50 at 24 h in data set [1] and in data set [2] was greater than 100 µM throughout.

Turning to `COc1cc(C=Cc2ccc3ccccc3c2)c(C(=O)O)c(OC)c1`, the CC50 at 24 h in data set [1] and in data set [2] was greater than 100 µM each time. Further, the minimal inhibitory concentration (MIC) in the data set with Staphylococcus aureus [3], in the data set with Staphylococcus aureus [4] and in the data set with Staphylococcus aureus [5] was greater than 128 µg/mL in each case.

Consider `COc1cc(O)c(C(=O)O)c(CCc2ccc3ccccc3c2)c1`, for which the CC50 at 24 h in data set [1] was 71 µM; in data set [2], 65 µM. Further, the MIC with Staphylococcus aureus [3] is 128 µg/mL (≈ 397 µM); in the data set on Staphylococcus aureus [4], 64 µg/mL (≈ 199 µM); in the data set on Staphylococcus aureus [5], 64 µg/mL (≈ 199 µM).

For `COc1cc(/C=C/c2ccccc2)cc(OC)c1OC`, the CC50 at 24 h in data set [1] worked out at 38.4 µM; in data set [2], 62.6 µM.

On to `COc1cc(O)c(C(=O)O)c(C=Cc2ccc3ccccc3c2)c1` (mixture of isomers), for which the half-maximal cytotoxic concentration (CC50) at 24 h in data set [1] stood at 79 µM; in data set [2] it was 65 µM. The results for the MIC in the data set on Staphylococcus aureus [3], with Staphylococcus aureus [4] and with Staphylococcus aureus [5] were 128 µg/mL, 128 µg/mL and greater than 128 µg/mL, respectively.

Regarding `O=C(O)c1c(O)cc(Cl)cc1CCc1ccc2ccccc2c1`, the cytotoxic concentration (CC50) at 24 h in data set [1] and in data set [2] was 35 µM throughout. The values for the MIC with Staphylococcus aureus [3], in the data set on Staphylococcus aureus [4] and in the data set on Staphylococcus aureus [5] were 128 µg/mL (≈ 392 µM), 16 µg/mL (≈ 49 µM) and 16 µg/mL (≈ 49 µM), respectively.

`CCN(CC)C(=O)c1c(/C=C\c2ccc3ccccc3c2)cccc1OC`: the CC50 at 24 h in data set [1] was determined as 28 µM; in data set [2] it was 38.7 µM.

`O=C(O)c1c(O)cccc1/C=C/c1ccccc1`: the 50% cytotoxic concentration (CC50) at 24 h in data set [1] and in data set [2] was greater than 100 µM in each case.

In the case of `Cc1cc(O)c(C(=O)O)c(C=Cc2ccc3ccccc3c2)c1` (mixture of isomers), the cytotoxic concentration (CC50) at 24 h in data set [1] amounted to 30 µM; in data set [2] it was 52 µM. The MIC was found to be 32 µg/mL in the data set with Staphylococcus aureus [3], 16 µg/mL with Staphylococcus aureus [4] and 16 µg/mL in the data set with Staphylococcus aureus [5].

`Oc1cc(CCc2ccc3ccccc3c2)cc(O)c1O`: the 50% cytotoxic concentration (CC50) at 24 h in data set [1] and in data set [2] was greater than 100 µM each time.

In data set [2], `CCN(CC)C(=O)c1c(/C=C/c2ccc3ccccc3c2)cccc1OC` displayed a CC50 at 24 h of 116 µM.

`COc1cc(/C=C\c2ccccc2)cc(OC)c1OC`: the results for the CC50 at 24 h in data set [1] and in data set [2] were 20.2 µM and 36 µM, respectively.

Regarding `Cc1cc(O)c(C(=O)O)c(CCc2ccc3ccccc3c2)c1`, the values for the cytotoxic concentration (CC50) at 24 h in data set [1] and in data set [2] were 38 µM and 40 µM, respectively. The MIC with Staphylococcus aureus [3] worked out at 128 µg/mL (≈ 418 µM); in the data set on Staphylococcus aureus [4], 64 µg/mL (≈ 209 µM); with Staphylococcus aureus [5], 32 µg/mL (≈ 104 µM).

As for `COc1cc(/C=C/c2ccc3ccccc3c2)cc(OC)c1OC`, the 50% cytotoxic concentration (CC50) at 24 h in data set [1] stood at 16.8 µM; in data set [2] it was 23.4 µM.

As to `Oc1cc(CCc2ccccc2)cc(O)c1O`, the CC50 at 24 h in data set [1] is 102 µM; in data set [2], 106 µM.

Regarding `O=C(O)c1c(O)cc(Cl)cc1C=Cc1ccc2ccccc2c1` (mixture of isomers), the cytotoxic concentration (CC50) at 24 h in data set [1] came to 25 µM; in data set [2] it was 38 µM. In addition, the MIC in the data set with Staphylococcus aureus [3], in the data set on Staphylococcus aureus [4] and in the data set on Staphylococcus aureus [5] was 16 µg/mL throughout.

On to `CCN(CC)C(=O)c1c(CCc2ccc3ccccc3c2)cc(OC)cc1OC`, for which the values for the CC50 at 24 h in data set [1] and in data set [2] were 59 µM and greater than 100 µM, respectively.

The record behind these values is ChEMBL document CHEMBL2331124, “Efficient synthesis of anacardic acid analogues and their antibacterial activities” (Bioorg Med Chem Lett, 2013).
